We go through 1 molecule from paper PMC9335275 (Proceedings of the National Academy of Sciences of the …, 2022).

Each structure is given as a SMILES string. Like-named read-outs stand apart in the source and are kept apart here. Where only a bound is given, the exact number is not on record here.

For data set [1] the following is noted: literature value; cited from earlier work.
A further data set has as its system monkeys. To be noted: 12 nmol/kg; cited from earlier work.
The conditions of data set [2]: monkeys, 12 nmol/kg; cited from earlier work.
Data set [3] is described as follows: In vitro degradation at pH 7.4, 37 °C, HPLC analysis. The class given is physicochemical.
The test system of another data set is mice. To be noted: 70 nmol/kg; cited from earlier work.
For data set [4] the following is noted: mice, QD 70-nmol/kg dose; cited from earlier work.
Data set [5] has as its target T1, NPR-B receptor on NIH3T3 cells (Mus musculus, UniProt Q6VVW5).
T1 sequence (Q6VVW5 23-1047 limits assumed): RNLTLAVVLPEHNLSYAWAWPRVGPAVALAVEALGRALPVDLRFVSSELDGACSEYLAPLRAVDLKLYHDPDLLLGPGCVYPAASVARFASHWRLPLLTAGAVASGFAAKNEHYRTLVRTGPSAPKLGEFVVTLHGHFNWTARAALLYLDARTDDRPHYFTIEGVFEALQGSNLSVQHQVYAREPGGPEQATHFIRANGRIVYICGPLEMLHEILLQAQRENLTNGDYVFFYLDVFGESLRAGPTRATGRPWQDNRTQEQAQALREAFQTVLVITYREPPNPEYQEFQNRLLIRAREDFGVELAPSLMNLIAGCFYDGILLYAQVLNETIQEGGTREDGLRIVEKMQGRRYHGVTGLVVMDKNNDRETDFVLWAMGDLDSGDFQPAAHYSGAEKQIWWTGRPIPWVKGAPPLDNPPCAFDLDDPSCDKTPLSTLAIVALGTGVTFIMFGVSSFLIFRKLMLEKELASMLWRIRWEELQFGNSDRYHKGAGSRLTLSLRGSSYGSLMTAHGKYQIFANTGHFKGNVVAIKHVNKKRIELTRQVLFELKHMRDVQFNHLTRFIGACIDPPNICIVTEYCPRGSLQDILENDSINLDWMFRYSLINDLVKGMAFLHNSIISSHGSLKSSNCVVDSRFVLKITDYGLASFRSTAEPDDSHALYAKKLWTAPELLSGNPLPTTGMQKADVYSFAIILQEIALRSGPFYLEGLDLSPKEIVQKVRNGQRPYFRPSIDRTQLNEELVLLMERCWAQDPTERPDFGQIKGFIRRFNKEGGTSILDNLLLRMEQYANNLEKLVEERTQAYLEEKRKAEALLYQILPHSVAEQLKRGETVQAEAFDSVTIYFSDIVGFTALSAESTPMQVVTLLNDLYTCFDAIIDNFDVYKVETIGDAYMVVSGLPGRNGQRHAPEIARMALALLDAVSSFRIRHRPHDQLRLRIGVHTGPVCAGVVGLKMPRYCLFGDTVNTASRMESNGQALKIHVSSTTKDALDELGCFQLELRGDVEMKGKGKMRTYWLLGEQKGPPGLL
To be noted: read-out: EC50, reported; literature values; cited from earlier work.

For data set [6], the target named is T1, NPR-B receptor on NIH3T3 cells. Description: 3T3 cell NPR-B guanylate cyclase assay. It counts as cell-based.
Data set [7] can be described thus: Body weight of treated mice. The class given is in vivo, mouse. To be noted: 3-wk-old FVB/nJ male mice, various regimens. A digest of the protocol: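 Wild-type male FVB/nJ mice, 3 wk old, about 15 g. Groups received one of: vehicle, daily SC 70 nmol/kg peptide, or microsphere-conjugated peptide. Conjugate dosing was weekly, biweekly or a single dose, either as constant nmol per mouse or as µmol/kg by body weight. Body weights of treated and untreated animals were followed over the study.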

For another data set, the system named is children with ACH. To be noted: once daily 15 μg/kg SC; cited from earlier work.
Data set [8] has as its system 3-wk-old FVB/nJ male mice. The data set is described as follows: Growth. The class given is in vivo, mouse. To be noted: QD 70 nmol/kg SC, 5 wk, n = 6. A digest of the protocol: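 Wild-type male FVB/nJ mice, 3 wk old, groups of 6, were given SC injections once daily of 70 nmol/kg peptide or vehicle for 5 wk. Total body length was nasoanal plus tail length, measured in anesthetized mice positioned with head extended, nose on a horizontal guideline and tail straight. Length change over the period was compared with the vehicle group.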

For the molecule `CC[C@H](C)[C@@H]1NC(=O)[C@H](CCCNC(=N)N)NC(=O)[C@H](CC(=O)O)NC(=O)[C@H](CC(C)C)NC(=O)[C@H](CCCCN)NC(=O)[C@H](CC(C)C)NC(=O)CNC(=O)[C@H](Cc2ccccc2)NC(=O)[C@@H](NC(=O)CNC(=O)[C@H](CCCCN)NC(=O)[C@H](CO)NC(=O)[C@H](CC(C)C)NC(=O)CNC(=O)[C@H](CCCCN)NC(=O)[C@H](CCCCN)NC(=O)[C@H](CC(N)=O)NC(=O)[C@H](C)NC(=O)CNC(=O)[C@H](CCCCN)NC(=O)[C@H](Cc2ccc(O)cc2)NC(=O)[C@H](CCCCN)NC(=O)[C@H](CCCNC(=N)N)NC(=O)[C@H](C)NC(=O)[C@H](CC(N)=O)NC(=O)[C@@H]2CCCN2C(=O)[C@H](Cc2c[nH]cn2)NC(=O)[C@H](CCC(=O)O)NC(=O)[C@H](CCC(N)=O)NC(=O)CNC(=O)[C@@H]2CCCN2)CSSC[C@@H](C(=O)O)NC(=O)CNC(=O)[C@H](CC(C)C)NC(=O)CNC(=O)[C@H](CO)NC(=O)[C@H](CCSC)NC(=O)[C@H](CO)NC(=O)CNC1=O` [vosoritide], the maximum concentration (Cmax) is recorded as around 5 nM in [1], around 10 nM in data set [2] and 200 nM in data set [4]. Also, the “systemic BP or HR” value with monkeys was “no changes in systemic BP or HR”. Further, the “degradation t1/2” value in [3] (100 µM, 10 mM sodium phosphate, 0.13 M NaCl, pH 7.4, 37 °C, HPLC) is around 170 h. In data set [3] (physiological pH and temperature), this molecule yielded a t1/2 for degradation of at most 1 wk. In addition, the “blood pressure and heart rate” value in the data set with mice was “acute decreases in blood pressure and increases in heart rate within acceptable limits”. Besides, the results for the EC50 in data set [5] and in [6] were 4.9 nM and 11 nM, respectively. The “body weights of treated versus untreated mice” value in [7] is listed as “no difference”. Further, in the data set on children with ACH, the annualized growth velocity entry is “sustained increase in the annualized growth velocity”. For the same molecule, in the data set with children with ACH, the side effect profile result was “mild side effect profile”. The “growth (TBL) exceeding that of the vehicle control group at study end” value in [8] was found to be 100%.
